Assay outcomes from PubChem BioAssay.
CHO parental Ca: counter-screen: ATP calcium response change in parental CHO cells; 330,000 compounds, 0.63% hits; inhibition, % at 5.6 µM; parental CHO-K1, ATP-induced calcium, Fluo-8 fluorescence; AID 463079;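 active = inhibition above that plate's mean sample inhibition plus 3 SD, cut at about 26% in these data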;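 also: 0% = ATP-challenged DMSO wells and 100% = DMSO wells without ATP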
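material = parental CHO cells | also added = ATP as calcium-mobilizing challenge | dosing = single point at 5.6 µM | detection = intracellular calcium via Fluo-8 no-wash fluorescent dye | read-out = % inhibition | benchmarks = low control ATP plus DMSO, high control DMSO only | repeats = one well per compound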
CHO-K1 Ca PAM: M1 PAM counterscreen hit in parental CHO-K1 cells; activation, % at 3 µM; AID 602247; 360,000 compounds, 0.02% hits; ATP EC20, Fluo-8 calcium fluorescence; 0% at ATP EC20, 100% at ATP max;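 active = activation above the run cutoff, the mean activation of all test compounds plus 3 SD, cut at about 40% in these data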;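 also: peak over basal fluorescence ratio in a 140 s read after ATP addition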
OX1R antag-1: antagonists of human orexin 1 receptor (OX1R); O43613; OX1R-expressing cells, FRET antagonist read-out; inhibition, % at 6.6 µM; 330,000 compounds, 1.8% hits; in the data active = inhibition mostly above about 38%, no sharp cut-off; inactive = mostly below about 40%;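 also: 0% = agonist challenge alone and 100% = reference antagonist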
Target sequence (O43613 whole entry, looked up): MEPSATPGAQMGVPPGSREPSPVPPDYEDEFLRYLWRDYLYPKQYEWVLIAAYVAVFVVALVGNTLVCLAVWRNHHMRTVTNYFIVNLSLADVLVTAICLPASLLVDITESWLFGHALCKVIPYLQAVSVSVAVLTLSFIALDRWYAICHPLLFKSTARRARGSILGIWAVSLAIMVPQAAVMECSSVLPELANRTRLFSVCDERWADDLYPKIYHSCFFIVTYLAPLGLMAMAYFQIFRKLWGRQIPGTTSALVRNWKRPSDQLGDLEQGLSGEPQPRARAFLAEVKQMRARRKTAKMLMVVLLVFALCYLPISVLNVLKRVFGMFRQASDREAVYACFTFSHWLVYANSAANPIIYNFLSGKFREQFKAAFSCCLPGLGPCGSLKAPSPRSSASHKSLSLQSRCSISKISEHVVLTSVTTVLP
CHO-K1 Ca antag: M1 antagonist counterscreen hit in parental CHO-K1 cells | ATP-induced calcium, Fluo-8 fluorescence | inhibition, % at 3 µM | 360,000 compounds, 0.6% hits;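 active = inhibition above a per-plate cutoff, the plate's mean sample inhibition plus 3 SD, cut at about 24% in these data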;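 also: 0% = DMSO plus EC80 ATP and 100% = DMSO alone without ATP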
OX1R antag-2: human HCRTR1 antagonism. O43613. CHO/OX1R cells, Fluo-8 calcium fluorescence, orexin A. inhibition, % at 5 µM. 330,000 compounds, 0.43% hits;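 active = inhibition above its plate's threshold, mean inhibition of all tested compounds on the plate plus 3 SD, cut at about 37% in these data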;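 also: 0% = orexin A challenge wells and 100% = SB-334867-A antagonist wells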
CHO-K1 Ca ag: M1 agonist counterscreen hit in parental CHO-K1 cells. Fluo-8 calcium fluorescence; scaled to maximal ATP response, vehicle zero. activation, % at 3 µM. 360,000 compounds, 0.48% hits. AID 602248; in the data active = activation above about 15%;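 also: untransfected CHO-K1 host cells lacking M1 receptor as counterscreen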
* hit, by the source's call; nt = no result shown; ! = not confirmed by another sample. Rows were chosen to be rich in hits. Some 2.9% of all compounds tested hit in one or more screens of this group.

SMILES	CHO parental Ca	CHO-K1 Ca PAM	OX1R antag-1	CHO-K1 Ca antag	OX1R antag-2	CHO-K1 Ca ag
Cc1cccc(-n2c(=O)c(C#N)cc3c(=O)n4ccccc4nc32)c1	-17	7	60*	-5	-11	0
O=c1ccc2c(-c3ccccc3)c3ccc(O)cc3oc-2c1	101*	-11	19	93*	107*	533*
CCCCN(CC)C(=O)c1cc2cc3ccc(OC)cc3nc2o1	-16	-20	37	25*	-33	1
CN(C)S(=O)(=O)c1cccc(N=C2SCCN2Cc2ccccc2)c1	40*	1	30	2	-1	9
CCc1ccc(S(=O)(=O)/N=C2/C=C(Sc3ncn[nH]3)C(=O)c3ccccc32)cc1	-12	-7	68*	11	-14	2
CCOc1ncccc1C(=O)Nc1cc(S(=O)(=O)N2CCCCC2)ccc1C	-18	9	4	-5	-4	0
O=C(Oc1ccccc1N1CCOCC1)c1ccccc1	-6	17	29	-3	3	1
Cc1cc(O)c(C(=O)/C=C/c2cccc([N+](=O)[O-])c2)c(=O)o1	-10	30	5	-18	-20	2
COc1ccccc1NS(=O)(=O)c1cc([N+](=O)[O-])ccc1N/N=C/c1c(C)[nH]c2ccccc12	41*	3	15	-19	46*	4
CCOc1ccc(NS(=O)(=O)c2ccc(C(=O)N3CCCCC3)cc2)cc1	10	-19	0	6	5	19*
CCOc1ccc(N(C)S(=O)(=O)c2ccc(-c3cc(C)no3)s2)cc1	-10	0	6	-6	-16	3
CCOc1ccc(S(=O)(=O)N2CCOCC2)cc1NC(=O)CSC(=S)N1CCCC1	-10	-21	-3	10	-24	0
O=C(O)CC(C(=O)OCC1CCCO1)N1CCOCC1 (stereo not drawn)	2	5	32	2	-10	3
CN1CCN(c2ccc(NC(=O)c3ccc([N+](=O)[O-])o3)cc2Cl)CC1	17	10	54*	0	-7	3
COc1ccc(C(=O)/C=C/Nc2ccc(S(=O)(=O)Nc3cccc(C(C)=O)c3)cc2)cc1	36*	-4	71*	21	47*	10
Clc1ccc(N2O[C@H]3C=C[C@@H]2C3)nc1	nt	9	nt	-2	nt	2
CCOc1cc(CNCc2ccccc2)ccc1OCc1ccc(Cl)cc1	92*	-12	-13	29*	69*	20*
O=C(O)Cc1ccc(NC(=O)c2cccc(NC(=O)c3ccco3)c2)cc1	-5	-14	14	28*	-2	-1
Cc1ccccc1N=Nc1ccc(O)c2ncccc12	44	-5	13	14	26	0
Cc1cc(C)c(OCC(=O)Nc2ccc3c(c2)OCO3)cc1C	44*	-6	8	9	-4	0
COCCSc1nnc(NC(=O)COc2ccc3c(c2)OCO3)s1	-14	9	9	-21	1	3
CC1(Cc2ccc(C(F)(F)F)nc2)C(=O)Nc2cc(-c3ccccc3Cl)ccc21 (stereo not drawn)	nt	2	nt	-9	nt	0
CCn1c(=O)c(C(=O)NNC(=O)c2ccccc2Br)c(O)c2ccccc21	-14	3	24	-9	-28	17*
COC(=O)[C@]12CCCCC=C1N(Cc1ccc(Cl)cc1Cl)C(=O)[C@H](CC(=O)N1CCCC1)C2	nt	-1	nt	-11	nt	3
COc1ccc(NC(=O)CSc2nnc(-c3ccccc3)n2Cc2ccco2)cc1OC	-26	8	38*	-11	-11	1
SMILES	CHO parental Ca	CHO-K1 Ca PAM	OX1R antag-1	CHO-K1 Ca antag	OX1R antag-2	CHO-K1 Ca ag
CC1CCCC(NC(=O)c2ccc3snnc3c2)C1C (stereo not drawn)	-9	-16	11	-2	-27	0
COCc1cc(CN2CCCC(C(=O)Nc3cccc(-n4cnnn4)c3)C2)ccc1OC (stereo not drawn)	-17	23	6	-11	-33	2
CCOC(=O)/C(=C\C=C1/Sc2cc(OCC)c(OCC)cc2N1CC)C(C)=O	69*	-2	9	18	91*	38*
CCOC(=O)N1CCN(C(=O)c2nn(C)c3c2CSc2ccccc2-3)CC1	-15	11	5	11	-11	1
O=C(c1cc2sccc2n1Cc1ccc(F)cc1)N1CCN(c2nc3ccccc3s2)CC1	37*	12	38	10	26	2
NC(=O)c1ccsc1NC(=O)COC(=O)Cc1ccc(F)cc1	nt	-8	nt	14	nt	17*
Cn1c(N2CCN(C(c3ccccc3)c3ccccc3)CC2)nc2ccccc21	-12	-18	25	25*	-56	1
COc1ccc(S(=O)(=O)N2CCN(c3c(C)cccc3C)CC2)cc1OC	45*	28	14	-10	-34	1
O=[N+]([O-])c1cc(Br)c(O)c(/C=N/Nc2nnnn2-c2cccc3ccccc23)c1	-18	7	45*	1	-10	4
COC(=O)C1=C(C)NC(C)=C([N+](=O)[O-])C1c1ccccc1C(F)(F)F (stereo not drawn)	-10	8	17	35*!	-17	0
O=C(CSc1nc2ccccc2c(=O)n1-c1ccccc1Cl)NCC1CCCO1 (stereo not drawn)	-14	19	9	-23	-24	1
C[C@H](CO)N1C[C@H](C)[C@@H](CN(C)CC2CC2)Oc2c(NC(=O)C3CC3)cccc2C1=O	nt	-1	nt	-5	nt	0
O=C(/C=C/c1ccccc1)OCCN1C(=O)c2ccccc2C1=O	-23	-9	7	-10	-17	4
CC1N(C)c2cccc3cccc(c23)N1C	2	21	70*	-21	-11	2
CC(C(=O)NCc1ccccc1Cl)n1cc([N+](=O)[O-])cn1 (stereo not drawn)	-1	-8	7	6	-5	-1
O=C(CSc1ccc([N+](=O)[O-])cc1)Nc1cccc(S(=O)(=O)Nc2ccccc2F)c1	46*	12	23	6	32	7
Cc1ccc(C(=O)CCC(=O)OCC(=O)N2CCN(S(=O)(=O)c3ccc(C)cc3C)CC2)cc1	nt	-22	nt	22	nt	9
O=C(NCc1n[nH]c(=S)n1-c1cccc(C(F)(F)F)c1)c1ccc(S(=O)(=O)N2CCCCC2)cc1	-8	-11	9	-13	-11	0
CC(=O)Nc1cccc(-n2nnc(SCC(=O)Nc3ccc(F)c(Cl)c3)n2)c1	-5	-1	14	15	-3	22*
COc1ccc(C(=O)COC(=O)c2ccccc2O)c(OC)c1	0	-19	14	1	-6	1
CSc1cccc(N2CC(C(=O)N(CC(C)C)c3c(N)n(Cc4ccccc4)c(=O)[nH]c3=O)CC2=O)c1 (stereo not drawn)	-11	-3	18	2	-9	0
